Screening data deposited in PubChem BioAssay by Broad Institute.
This excerpt belongs to a sample that is enriched for hits.
PDI turbidity = inhibitors of human PDI, primary screen, biochemical, turbidity, single point, plate reader; PDI insulin aggregation turbidity, A650, 90 min; 350,000 tested, 0.052% active; Protein disulfide-isomerase (Homo sapiens), P07237; inhibition, % at 10 µM; AID 588391, 2011;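 active = mean inhibition across replicates of 30% or more, whatever share of single replicates reach that level; inconclusive = mean inhibition below 30% while every single replicate reaches 30%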
Target sequence (P07237 whole entry, looked up): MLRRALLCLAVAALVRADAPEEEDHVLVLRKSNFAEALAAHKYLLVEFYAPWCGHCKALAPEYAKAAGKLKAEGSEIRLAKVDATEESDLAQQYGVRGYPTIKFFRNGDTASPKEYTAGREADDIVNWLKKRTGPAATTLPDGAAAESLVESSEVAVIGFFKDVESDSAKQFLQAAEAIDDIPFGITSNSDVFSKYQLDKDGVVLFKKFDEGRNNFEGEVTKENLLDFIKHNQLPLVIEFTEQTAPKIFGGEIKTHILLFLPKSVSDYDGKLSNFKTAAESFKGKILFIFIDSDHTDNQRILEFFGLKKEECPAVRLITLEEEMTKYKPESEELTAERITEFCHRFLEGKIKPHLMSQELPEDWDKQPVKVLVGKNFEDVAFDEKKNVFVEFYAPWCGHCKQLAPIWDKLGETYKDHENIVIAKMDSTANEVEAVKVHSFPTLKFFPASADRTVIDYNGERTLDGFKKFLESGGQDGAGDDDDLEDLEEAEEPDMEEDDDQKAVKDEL
ERAP1 HTS inh = human ERAP1 aminopeptidase inhibitors, primary screen, biochemical, single point, plate reader. 340,000 tested, 0.15% active. Endoplasmic reticulum aminopeptidase 1 (Homo sapiens), Q9NZ08. recombinant ERAP1, Leu-AMC fluorescence, 60 min. AID 652197, 2013. inhibition, % at 10.7 µM;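 active = mean replicate inhibition of at least 30%, or all replicates individually reaching that 30% level; inactive = mean below 30% and not every replicate reaching it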
S100A4 inh HTS = inhibitors of S100A4-myosin IIA peptide binding, primary screen, biochemical, fluorescence polarization, TAMRA-MyoIIA peptide; Protein S100-A4 (Homo sapiens), P26447; inhibition, % at 10.7 µM; 360,000 tested, 0.14% active; AID 652163, 2013;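 active = mean inhibition of at least 70% across replicates, with every replicate also reaching that level; inconclusive = mean inhibition reaches 70% but some replicates fall short; inactive = mean inhibition below 70%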
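Assay system: human S100A4 monomer with TAMRA-labelled myosin IIA peptide / Buffer or medium: Calcium-containing HEPES buffer, pH 7.2 / Reagent: TAMRA-labelled myosin IIA heavy-chain peptide probe, 5 nM / Compound: one dose per compound / Timing: polarization read 5 min after assay mix addition, stable 5–60 min / Benchmarks: neutral control DMSO, positive control TFP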
ERp5 block = inhibitors of ERp5-driven insulin aggregation, primary screen, biochemical, turbidity, absorbance 650 nm, single point; Protein disulfide-isomerase A6 (Homo sapiens), Q15084; 90 min; inhibition, % at 9.99 µM; 350,000 tested, 0.05% active; AID 651711, 2012;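 active = mean replicate inhibition above about 25%, with every replicate also reaching it, limit read from the data, passing the limit was not always enough; inconclusive = only one of those two criteria met; inactive = neither criterion met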
FGF22 binding = binders of human FGF22 protein, primary screen, FGF22 synaptogenesis inhibitor project, biophysical, thermal shift, single point. Fibroblast growth factor 22 (Homo sapiens), Q9HCT0. recombinant FGF22 thermal shift, SYPRO orange fluorescence; percent of sucrose octasulfate shift, DMSO zero. activity (Tm shift, normalised), % at 9.99 µM. 340,000 tested, 1.5% active;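 active = mean Tm shift, scaled 0 neutral to 100 positive control, at about 1.3% or above, every replicate too, limit read from the data; inconclusive = no clear call, values can overlap the other calls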
Target sequence (Q9HCT0 whole entry, looked up): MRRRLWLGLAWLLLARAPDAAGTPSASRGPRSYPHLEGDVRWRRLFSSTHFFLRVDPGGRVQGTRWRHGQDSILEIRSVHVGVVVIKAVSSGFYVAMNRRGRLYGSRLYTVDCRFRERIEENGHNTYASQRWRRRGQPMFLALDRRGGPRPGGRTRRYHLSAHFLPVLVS
Each line names hits and unclear results; the compound was inactive in the other large screens.

O=c1cc(CSc2nnnn2-c2ccc(O)cc2)nc2sccn12	PDI turbidity 39
COc1ccc(Oc2nc(-c3ccccc3)ncc2C(=O)O)cc1	FGF22 binding 43
CC(C)C#Cc1cnc2c(c1)C(=O)N([C@H](C)CO)C[C@H](C)[C@H](CN(C)C(=O)Nc1ccc(F)cc1)O2	S100A4 inh HTS 78 (no result: PDI turbidity)
CC(C)(C)N1CC(C(=O)O)CC1=O (configuration not stated)	FGF22 binding 43
O=C(CSc1n[nH]c(-c2ccccc2)n1)NCc1cccc(C(=O)O)c1	FGF22 binding 42.9
CCn1cc([N+](=O)[O-])c(C(=O)N2CCOCC2)n1	none (no result: ERAP1 HTS inh, S100A4 inh HTS, ERp5 block, FGF22 binding)
CNC[C@H]1Oc2c(N)cccc2C(=O)N([C@@H](C)CO)C[C@H]1C	ERp5 block 86 (no result: PDI turbidity, ERAP1 HTS inh, S100A4 inh HTS, FGF22 binding)
CNC(=O)Nc1cccc(C(F)(F)F)c1	none (no result: ERAP1 HTS inh, S100A4 inh HTS, ERp5 block, FGF22 binding)
COc1ccccc1CN1[C@H](CO)[C@H]2c3ccccc3N(C(=O)c3cccnc3)C[C@H]21	S100A4 inh HTS 130 (no result: PDI turbidity)
O=C(N/C(=C/c1cccnc1)C(=O)N1CCOCC1)c1ccccc1	FGF22 binding 43
N#CCC(=O)Nc1ccc(C(F)(F)F)cc1N1CCOCC1	FGF22 binding 43.5
COc1ccc(-c2ccc3n(c2=O)C[C@@H]2[C@@H](CO)[C@H](C(=O)NCCN4CCCC4)N(C)[C@H]32)cc1	none (no result: PDI turbidity, FGF22 binding)
c1ccc(Cn2nnc3c(Nc4ccc5c(c4)OCO5)nc(C4CC4)nc32)cc1	PDI turbidity 66 (no result: ERAP1 HTS inh, S100A4 inh HTS, ERp5 block, FGF22 binding)
CC1=C(C(=O)N(C(C)C)C(C)C)CC(CC(=O)NCCCCc2ccccc2)C(=O)N1Cc1ccccc1 (configuration not stated)	none
c1nnc(NC2=NCCC2)s1	none (no result: ERAP1 HTS inh, S100A4 inh HTS, ERp5 block, FGF22 binding)
COc1cc(/C=C/C(=O)N2CCN(c3ccccn3)CC2)cc(OC)c1OC	none
CC(Oc1ccc(Br)cc1)C(=O)NC1CCN(Cc2ccccc2)CC1 (configuration not stated)	none (no result: FGF22 binding)
COc1ccc(-n2cnc3cc(C(=O)NCCN4CCOCC4)ccc32)cc1	FGF22 binding 44
O=C(Cn1cc(C(F)(F)F)ccc1=O)Nc1ccc2c(c1)OCO2	FGF22 binding 43
Cc1cccc(C(C(N)=O)c2ncc(C(F)(F)F)cc2Cl)c1 (configuration not stated)	FGF22 binding 43.6
CCOC(=O)N1CCN(S(=O)(=O)c2ccc(C)c(C(=O)NC3CCCCC3)c2)CC1	S100A4 inh HTS 127
COc1ccc(C(=O)NCc2ccco2)cc1S(=O)(=O)NC1CC1	none
CN(C)S(=O)(=O)c1cccc(C(=O)Nc2ccc(S(=O)(=O)N3CCCC3)cc2)c1	FGF22 binding 44
CC(C)(C)OC(=O)C[C@@H]1C/C=C\C[C@H](CC(=O)N[C@H](CO)Cc2ccccc2)C(=O)N[C@H](Cc2ccccc2)COC1=O	none
COCCn1c(SCC(=O)N2CCCCC2)nc2c(c1=O)SCC2	none
Cc1cccc(NC(=O)COC(=O)COc2ccc3c(c2)CCC3)c1	none
Cc1noc(C)c1NC(=O)Nc1ccc2c(c1)CC(=O)N([C@@H](C)CO)C[C@@H](C)[C@@H](CN(C)S(=O)(=O)c1ccccc1)O2	none (no result: PDI turbidity)
Cc1ccc(C(=O)NCc2ccc3c(c2)OCO3)cc1Cl	none
CC1C(=O)Nc2ccccc2N1C(=O)c1ccccc1 (configuration not stated)	none (no result: FGF22 binding)
Cc1ccc(S(=O)(=O)N/N=C/c2c(C)nn(-c3ccccc3)c2C)cc1	none (no result: ERAP1 HTS inh, S100A4 inh HTS, ERp5 block, FGF22 binding)
O=C(CSc1nnc(-c2ccco2)o1)N1CCOCC1	none (no result: ERAP1 HTS inh, S100A4 inh HTS, ERp5 block, FGF22 binding)
CO[C@H]1CC[C@H]2CCN(C)C(=O)[C@@H](C)[C@H](OC)CN(C)C(=O)c3cc(C#N)ccc3OC[C@@H]1O2	none (no result: PDI turbidity)
Cc1nc(C)c(C(=O)N2CCCC(CCC(=O)NCc3ccc(F)c(F)c3)C2)s1 (configuration not stated)	none
O=C(c1ccccc1)c1ccccc1	none (no result: PDI turbidity)
O=C(CSc1nnc(CNC(=O)c2c(F)cccc2Cl)o1)Nc1ccc2c(c1)OCCO2	none (no result: ERAP1 HTS inh, S100A4 inh HTS, ERp5 block, FGF22 binding)
COc1ccc(NC(=O)N2C3CCCC2CC(NC(=O)C2CC2)C3)cc1 (configuration not stated)	none
O=C1CCCCN1CCc1c[nH]c2ccccc12	none (no result: ERAP1 HTS inh, S100A4 inh HTS, ERp5 block, FGF22 binding)
C[C@@H]1CN([C@@H](C)CO)C(=O)c2cccc(NS(=O)(=O)c3cccs3)c2O[C@@H]1CN(C)C(=O)Nc1ccc(C(F)(F)F)cc1	none (no result: PDI turbidity)
O=C(c1cccs1)N1CCN(c2cc(Cl)ccc2Cl)CC1	none
N/C(=N\OC(=O)c1ccc2ccccc2c1)c1ccncc1	none
N#CNC(=Nc1ccc(F)cc1)SCc1ccccc1	FGF22 binding 44.1
O=C1NC(CCc2ccccc2)C(=O)N1CCOc1cccc(Br)c1 (configuration not stated)	FGF22 binding 43.0
Cn1ccs/c1=N\C(=O)Nc1cccc(Cl)c1	FGF22 binding 43
O=C(COC(=O)c1cccc(S(=O)(=O)N2CCCCC2)c1)NC1CCCCC1	none
C[C@@H]1CN([C@@H](C)CO)C(=O)c2cc(NS(=O)(=O)c3ccc(F)cc3)ccc2O[C@@H](C)CCCCO[C@@H]1CN(C)S(=O)(=O)c1ccc(Cl)cc1	none (no result: PDI turbidity)
COc1ccc(CC2(CO)CCN(Cc3ccc4nsnc4c3)CC2)cc1	FGF22 binding 43.5
COc1ccc(/C=C\c2cc(OC)c(OC)cc2CC[N+](C)(C)C)cc1OC	ERAP1 HTS inh 98.6
O=C(Cc1c(F)cccc1Cl)NCCN1CCOCC1	FGF22 binding 43
O=C(O)CCc1ccc(-c2cccs2)n1CC(=O)Nc1ccccc1C(F)(F)F	FGF22 binding 43
O=C(CCSc1ccc(Br)cc1)Nc1cccnc1	FGF22 binding 44
O=C(/C=C\c1ccco1)c1ccc(NC(=O)c2ccco2)cc1	FGF22 binding 42.9
CC1=C(C(=O)Nc2ccccc2C(=O)NC2CCC(C)CC2)SCCO1 (configuration not stated)	none
COc1ccc(C(C(N)=O)c2ncc(C(F)(F)F)cc2Cl)cc1OC (configuration not stated)	FGF22 binding 43.4
O=c1c([N+](=O)[O-])c(NCCN2CCCCCC2)c2ccccc2n1-c1ccccc1	FGF22 binding 43
CO[C@H](CN(C)S(=O)(=O)c1cccc(Cl)c1)[C@H](C)CN([C@H](C)CO)S(=O)(=O)c1ccc(Cl)cc1	none (no result: PDI turbidity)
O=C(Nc1ccccc1N1CCCC1)c1ccc([N+](=O)[O-])cc1Cl	FGF22 binding 44
O=C(Cc1ccccc1)NC1CCN(C(=O)c2ccc([N+](=O)[O-])cc2)CC1	none
COc1cccc(S(=O)(=O)N(C)C[C@@H]2Oc3cc(C#CCC(C)C)ccc3S(=O)(=O)N([C@@H](C)CO)C[C@@H]2C)c1	none (no result: PDI turbidity)
COc1ccc(-c2ccc(C3[C@@H]4CN(C(=O)c5cnccn5)C[C@H]3N4)cc2)cc1 (some centres not stated)	none (no result: PDI turbidity, ERAP1 HTS inh, S100A4 inh HTS, ERp5 block)
CC(C)C(NC(=O)CCNC(=O)c1ccc([N+](=O)[O-])cc1)c1nc2ccccc2[nH]1 (configuration not stated)	ERAP1 HTS inh 67
CCCCCCCCCCCCCCCC[N+](C)(C)CCl	ERAP1 HTS inh 88
